In ChEMBL document CHEMBL2375255, “New quinazoline derivatives for telomeric G-quadruplex DNA: effects of an added phenyl group on quadruplex binding ability” (Eur J Med Chem, 2013):
Activity calls are given as the source filed them. The rule behind the calls is not given here.

Legend:
Homo sapiens [1] = species on record: Homo sapiens; assay: Binding affinity to human telomeric G-quadruplex 5'-d(GGG[TTAGGG]3)-3' DNA assessed as change in melting temperature at 25 uM measured at 265 nM wavelength by circular dichroism spectroscopic analysis
Procedure, shortened: (§1)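 HTG21 in 10 mM Tris-HCl, pH 7.4, 60 mM KCl. CD melting profiles were read at 265 nm and at 290 nm, and ΔTm was determined from them.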

Homo sapiens [2] = species on record: Homo sapiens; assay: Binding affinity to human telomeric G-quadruplex 5'-d(GGG[TTAGGG]3)-3' DNA assessed as induction of conformation conversion from antiparallel to parallel type at 25 uM after 5 mins by circular dichroism spectroscopic analysis
Homo sapiens [3] = species on record: Homo sapiens; assay: Binding affinity to human telomeric G-quadruplex 5'-d(GGG[TTAGGG]3)-3' DNA assessed as change in melting temperature at 25 uM measured at 290 nM wavelength by circular dichroism spectroscopic analysis; procedure, shortened: as §1
[4] = Binding affinity to human biotinylated telomeric G-quadruplex 5'-d(GGG[TTAGGG]3)-3' DNA by surface plasmon resonance analysis
Procedure, shortened: (§2)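 SPR with a Neutravidin-coated sensor chip. Biotinylated duplex DNA and biotinylated HTG21 were folded in running buffer (50 mM Tris-HCl, 100 mM KCl, pH 7.4, 0.005% Tween20) and immobilized. A range of ligand concentrations was injected simultaneously over G-quadruplex, duplex and blank reference channels. Binding plots from sensorgrams gave equilibrium constants (KD).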

[5] = Binding affinity to biotinylated duplex DNA (unknown origin) by surface plasmon resonance analysis; procedure, shortened: as §2
HL-60 [6] = assay: Binding affinity to G-quadruplex DNA in human HL60 cells assessed as telomere shortening at 1 uM after 12 days by restriction fragment length assay; format: cell-based
Procedure, shortened: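 HL60 cells exposed to ligand for 12 days. Genomic DNA digested with Hinf1/Rsa1, run on 0.8% agarose gel and transferred to nylon membrane. DNA fixed by baking at 120 °C for 20 min. Membrane hybridized with DIG-labelled telomeric-repeat probe, then detected with anti-DIG-alkaline phosphatase.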

HL-60 [7] = assay: Induction of senescence in human HL60 cells assessed as increase in proportion of enlarged and flattened cells at 1 uM after 12 days by senescence-associated beta-galactosidase activity based optical microscopic analysis; format: functional, cell-based
Procedure, shortened: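 HL60 cells treated continuously for 12 days; 0.1% DMSO as control. Cells fixed 15 min at room temperature in 2% formaldehyde/0.2% glutaraldehyde, then washed with PBS. Stained overnight at 37 °C with 1 mg/mL X-gal solution. Enlarged, flattened, stained cells viewed by optical microscopy.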

HL-60 [8] = assay: Cytotoxicity against human HL60 cells treated every 3 days up to 12 days; format: functional, cell-based
HL-60 [9] = assay: Cytotoxicity against human HL60 cells at 0.5 to 1 uM treated every 3 days up to 12 days relative to control; format: functional, cell-based
HL-60 [10] = assay: Cytotoxicity against human HL60 cells after 48 hrs by MTT assay; format: functional, cell-based; conditions: HL-60, 48 h
Procedure, shortened: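 HL60 cells seeded at 1.0 × 10³ per well and exposed to a range of concentrations for 48 h at 37 °C, 5% CO₂. MTT (5 mg/mL) added for 4 h. Formazan dissolved in DMSO and OD read at 570 nm. Each dose tested in triplicate; IC50 derived from mean OD versus concentration curves.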

[11] = biological target: Telomerase reverse transcriptase (Homo sapiens, UniProt O14746); assay: Inhibition of telomerase in human HL60 cell extract by TRAP-LIG assay; design: species or system HL-60
Procedure, shortened: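 TRAP-LIG: compounds added to telomerase reaction mix containing HL60 cell extract. Ligand removed after enzyme incubation, before amplification. Purified extended products PCR-amplified for 35 cycles (94 °C 30 s, 61 °C 1 min, 72 °C 1 min). IC50 determined.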

[12] = Binding affinity to biotinylated duplex DNA (unknown origin) up to by surface plasmon resonance analysis; procedure, shortened: as §2
HL-60 [13] = assay: Binding affinity to G-quadruplex DNA in human HL60 cells assessed as telomere shortening at 0.01 to 1 uM after 12 days by restriction fragment length assay
Homo sapiens [14] = species on record: Homo sapiens; assay: Binding affinity to human biotinylated telomeric G-quadruplex 5'-d(GGG[TTAGGG]3)-3' DNA up to 20 uM by surface plasmon resonance analysis; procedure, shortened: as §2

Sequence of Telomerase reverse transcriptase (O14746 whole entry): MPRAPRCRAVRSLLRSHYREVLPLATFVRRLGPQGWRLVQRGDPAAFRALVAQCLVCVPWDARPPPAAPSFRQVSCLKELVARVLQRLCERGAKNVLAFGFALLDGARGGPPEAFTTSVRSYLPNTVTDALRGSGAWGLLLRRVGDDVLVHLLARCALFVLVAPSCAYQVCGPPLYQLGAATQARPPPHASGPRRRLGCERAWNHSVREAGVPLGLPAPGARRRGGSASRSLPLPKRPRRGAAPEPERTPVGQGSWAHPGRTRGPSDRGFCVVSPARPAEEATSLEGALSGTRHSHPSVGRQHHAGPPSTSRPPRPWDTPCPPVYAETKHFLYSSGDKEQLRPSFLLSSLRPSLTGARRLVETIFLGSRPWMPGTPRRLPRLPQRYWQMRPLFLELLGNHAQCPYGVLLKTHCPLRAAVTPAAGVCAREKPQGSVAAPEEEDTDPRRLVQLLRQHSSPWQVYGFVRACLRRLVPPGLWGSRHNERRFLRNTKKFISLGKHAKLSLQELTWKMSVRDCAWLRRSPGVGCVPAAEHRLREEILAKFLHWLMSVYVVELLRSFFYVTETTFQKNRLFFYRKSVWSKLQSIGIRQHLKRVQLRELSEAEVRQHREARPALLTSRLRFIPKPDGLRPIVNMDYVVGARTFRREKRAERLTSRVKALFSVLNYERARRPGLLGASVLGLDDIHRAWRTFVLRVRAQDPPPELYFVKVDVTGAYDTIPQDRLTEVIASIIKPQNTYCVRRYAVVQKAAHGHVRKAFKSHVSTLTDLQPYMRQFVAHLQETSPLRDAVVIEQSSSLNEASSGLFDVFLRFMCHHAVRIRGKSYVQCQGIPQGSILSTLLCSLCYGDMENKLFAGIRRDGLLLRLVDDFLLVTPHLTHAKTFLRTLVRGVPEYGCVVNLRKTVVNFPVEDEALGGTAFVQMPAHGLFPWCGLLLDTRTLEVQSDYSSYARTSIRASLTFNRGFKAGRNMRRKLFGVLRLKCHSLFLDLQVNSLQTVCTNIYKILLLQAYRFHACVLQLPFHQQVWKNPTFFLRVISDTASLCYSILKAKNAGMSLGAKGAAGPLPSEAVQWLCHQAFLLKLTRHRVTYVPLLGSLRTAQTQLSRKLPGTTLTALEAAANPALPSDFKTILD

Compound | ΔTm (Homo sapiens [1]) | Activity (Homo sapiens [2]) | ΔTm (Homo sapiens [3]) | Kd [4] | also measured
CN(C)CCCNc1nc(-c2ccc(Cl)cc2NC(=O)CCN2CCN(C)CC2)nc2ccccc12 | 14.4 °C | Active | 4.4 °C | – | –
CN(C)CCCNc1c2ccccc2nc2c1[nH]c1ccccc12 | 11.2 °C | inactive | 8 °C | 28 µM | Kd [5]: 5.02 µM
CN(C)CCCNCCC(=O)Nc1ccc(C(=O)Nc2cc(Cl)ccc2-c2nc(NCCCN(C)C)c3ccccc3n2)cc1 | > 28 °C | Active | 14.8 °C | 0.379 µM | Activity (HL-60 [6]): Active; Activity (HL-60 [7]): Active; Activity (HL-60 [8]): Dose-dependent effect; Activity (HL-60 [9]): Active; IC50 (HL-60 [10]): 1.7 µM; IC50 [11]: 2.3 µM; Activity [12]: inactive; Activity (HL-60 [13]): Active
CN(C)CCCNc1nc(-c2ccccc2NC(=O)CN2CCN(C)CC2)nc2ccccc12 | 3.1 °C | inactive | 0.6 °C | – | Activity (Homo sapiens [14]): inactive
CN(C)CCCNc1nc(-c2ccccc2NC(=O)CN2CCOCC2)nc2ccccc12 | 0.5 °C | inactive | 0 °C | – | –
CN(C)CCCNc1nc(-c2ccc(Cl)cc2NC(=O)c2ccc(NC(=O)CCN3CCN(C)CC3)cc2)nc2ccccc12 | > 28 °C | Active | 3.4 °C | 0.276 µM | Activity [12]: inactive
CN(C)CCCNc1nc(-c2ccc(Cl)cc2NC(=O)c2ccc(NC(=O)CCN3CCOCC3)cc2)nc2ccccc12 | 21.6 °C | Active | 4.7 °C | 3.06 µM | Activity [12]: inactive
CN(C)CCCNc1nc(-c2ccccc2NC(=O)CCN2CCN(C)CC2)nc2ccccc12 | 8 °C | Active | 2.1 °C | – | Activity (Homo sapiens [14]): inactive
CN(C)CCCNCCC(=O)Nc1ccccc1-c1nc(NCCCN(C)C)c2ccccc2n1 | 12.4 °C | Active | 6.2 °C | 3.36 µM | IC50 [11]: > 50 µM; Kd [5]: 7.9 µM
CCN(CC)CCC(=O)Nc1ccccc1-c1nc(NCCCN(C)C)c2ccccc2n1 | 8.2 °C | Active | 2.5 °C | – | –
CN(C)CCCNc1nc(-c2ccccc2NC(=O)CCN2CCCC2)nc2ccccc12 | 8.7 °C | Active | 3.6 °C | – | –
CN(C)CCCNc1nc(-c2ccc(Cl)cc2NC(=O)c2ccc(NC(=O)CCN3CCCC3)cc2)nc2ccccc12 | > 28 °C | Active | 5.7 °C | 0.227 µM | Activity [12]: inactive
CN(C)CCCNc1nc(-c2ccccc2NC(=O)CN2CCCC2)nc2ccccc12 | 7.3 °C | Active | 2.6 °C | – | –
CN(C)CCCNc1nc(-c2ccccc2NC(=O)CCN2CCOCC2)nc2ccccc12 | 4.3 °C | inactive | 0.9 °C | – | –
CN(C)CCCNc1nc(-c2ccccc2NC(=O)c2ccc(NC(=O)CCN3CCOCC3)cc2)nc2ccccc12 | 15.3 °C | Active | 8.2 °C | – | –

Now from value to molecule, other results behind:

ΔTm (Homo sapiens [1]) | Activity (Homo sapiens [2]) | ΔTm (Homo sapiens [3]) | Kd [4] | Compound | also measured
21.4 °C | Active | 11.7 °C | – | CN(C)CCCNc1nc(-c2ccccc2NC(=O)c2ccc(NC(=O)CN3CCCC3)cc2)nc2ccccc12 | –
19.6 °C | Active | 5.4 °C | 1.61 µM | CCN(CC)CCC(=O)Nc1ccc(C(=O)Nc2ccccc2-c2nc(NCCCN(C)C)c3ccccc3n2)cc1 | Kd [5]: 22 µM
21.6 °C | Active | 11.6 °C | 8.34 µM | CCN(CC)CC(=O)Nc1ccc(C(=O)Nc2ccccc2-c2nc(NCCCN(C)C)c3ccccc3n2)cc1 | Kd [5]: 11.9 µM
21.8 °C | Active | 7.4 °C | 2.75 µM | CN(C)CCCNc1nc(-c2ccccc2NC(=O)c2ccc(NC(=O)CN3CCN(C)CC3)cc2)nc2ccccc12 | Kd [5]: 39.7 µM
> 28 °C | Active | – | 1.11 µM | CN(C)CCCNCCC(=O)Nc1ccc(C(=O)Nc2ccccc2-c2nc(NCCCN(C)C)c3ccccc3n2)cc1 | IC50 [11]: 30.9 µM; Activity [12]: inactive
11.9 °C | Active | 4.7 °C | – | CN(C)CCCNc1nc(-c2ccccc2NC(=O)c2ccc(NC(=O)CN3CCOCC3)cc2)nc2ccccc12 | –
21.7 °C | Active | 8.2 °C | 1.48 µM | CN(C)CCCNc1nc(-c2ccccc2NC(=O)c2ccc(NC(=O)CCN3CCN(C)CC3)cc2)nc2ccccc12 | Kd [5]: 13.2 µM
18.7 °C | Active | 4.6 °C | – | CN(C)CCCNc1nc(-c2ccccc2NC(=O)c2ccc(NC(=O)CCN3CCCC3)cc2)nc2ccccc12 | –
2.1 °C | Active | 0.7 °C | – | CCN(CC)CC(=O)Nc1ccccc1-c1nc(NCCCN(C)C)c2ccccc2n1 | –
21.9 °C | Active | 2.8 °C | 0.302 µM | CCN(CC)CCC(=O)Nc1ccc(C(=O)Nc2cc(Cl)ccc2-c2nc(NCCCN(C)C)c3ccccc3n2)cc1 | Activity [12]: inactive
